ChEMBL document CHEMBL1142589, “Steroidal alkaloids from the bulbs of Fritillaria puqiensis” (2005)
Calls of active or inactive are those of the source. No cut-off for these calls is given here.

Columns and labels:
[1] = system: BGC-823; assay: Antitumor activity against human BGC-823 cells at 0.1 uM by MTT assay; type: functional, cell-based
How it was run: (§1)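 MTT growth-inhibition assay on human A549, BGC-823, SMMC-7721 and HL-60 cancer cells. Each compound was tested at 1×10^-7, 1×10^-6 and 1×10^-5 mol/L. Percent inhibition was calculated relative to untreated cells.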

[2] = system: HL-60; assay: Antitumor activity against human HL-60 cells at 0.1 uM by MTT assay; type: functional, cell-based; how it was run: as §1
[3] = system: Mus musculus; assay: Antitussive activity in ammonia liquor-induced mouse assessed as number of cough times at 10 mg/kg, po daily for 3 consecutive days administered before ammonia liquor induction measured for 3 mins; type: functional
How it was run: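 Mice were dosed for three days, with vehicle 0.5% sodium carboxymethyl cellulose at 0.2 mL/mouse; codeine 10 mg/kg served as positive control. On day 3, 2 h post-dose, each mouse was placed in a glass chamber and exposed for 5 s to 28% NH4OH aerosol nebulised by compressed air at about 400 mmHg. Coughs were counted over 3 min from spray onset; n = 10, mean ± SD.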

[4] = system: A549; assay: Antitumor activity against human A549 cells at 0.1 uM by MTT assay; type: functional, cell-based; how it was run: as §1
[5] = system: BGC-823; assay: Antitumor activity against human BGC-823 cells at 1 uM by MTT assay; type: functional, cell-based; how it was run: as §1
[6] = system: SMMC-7721; assay: Antitumor activity against human SMMC7721 cells at 1 uM by MTT assay; type: functional, cell-based; how it was run: as §1
[7] = system: A549; assay: Antitumor activity against human A549 cells at 1 uM by MTT assay; type: functional, cell-based; how it was run: as §1
[8] = system: HL-60; assay: Antitumor activity against human HL-60 cells at 1 uM by MTT assay; type: functional, cell-based; how it was run: as §1
[9] = system: SMMC-7721; assay: Antitumor activity against human SMMC7721 cells at 0.1 uM by MTT assay; type: functional, cell-based; how it was run: as §1
[10] = system: Mus musculus; assay: Antitussive activity in ammonia liquor-induced mouse assessed as number of cough times at 5 mg/kg, po daily for 3 consecutive days administered before ammonia liquor induction measured for 3 mins; type: functional
How it was run: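 Mice were dosed in 0.5% sodium carboxymethyl cellulose vehicle (0.2 mL/mouse). On day 3, 2 h after dosing, they were placed in a glass chamber and exposed for 5 s to 28% NH₄OH aerosol, nebulized with compressed air at about 400 mmHg. Coughs were counted over 3 min from spray start. Codeine 10 mg/kg was the positive control and vehicle the negative control. n = 10, mean ± SD.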

[11] = system: HL-60; assay: Antitumor activity against human HL-60 cells at 10 uM by MTT assay; type: functional
How it was run: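 HL-60 cells were tested by MTT assay at 1×10^-7, 1×10^-6 and 1×10^-5 mol/L of each compound. Percent growth inhibition was calculated relative to untreated cells.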

Compound	Activity [1]	Activity [2]	Activity [3]	Activity [4]	Activity [5]	Activity [6]	Activity [7]	Activity [8]	Activity [9]	Activity [10]	Activity [11]
CC1=C2C[C@H]3[C@@H](C[C@@H](O)[C@H]4C[C@@H](O)CC[C@@]43C)[C@@H]2CC[C@@H]1[C@@H](C)[C@@H]1[C@H](O)C[C@@H](C)CN1C (relative stereo) [PUQIENINE A]	inactive	inactive	14	inactive	inactive	inactive	inactive	inactive	inactive	18	–
C[C@H]1CC[C@H]([C@@H](C)[C@H]2CC[C@H]3[C@@H]4CC(=O)[C@H]5C[C@@H](O)CC[C@]5(C)[C@H]4CC[C@]23C)NC1	inactive	inactive	18	inactive	inactive	inactive	inactive	inactive	inactive	23	51%
CC1=C2C[C@H]3[C@@H](CC(=O)[C@H]4C[C@@H](O)CC[C@@]43C)[C@@H]2CC[C@@H]1[C@@H](C)[C@@H]1[C@H](O)C[C@@H](C)CN1C (relative stereo) [PUQIENINE B]	inactive	inactive	10	inactive	inactive	inactive	inactive	inactive	inactive	12	–
COc1ccc2c3c1O[C@H]1[C@@H](O)C=C[C@H]4[C@@H](C2)N(C)CC[C@@]341 [CODEINE]	–	–	5	–	–	–	–	–	–	–	–
C[C@H]1CC[C@H]([C@@H](C)[C@H]2CC[C@H]3[C@@H]4CC(=O)[C@H]5C[C@@H](O[C@@H]6O[C@H](CO)[C@@H](O)[C@H](O)[C@H]6O)CC[C@]5(C)[C@H]4CC[C@]23C)N(C)C1 [PUQIETINONOSIDE]	inactive	inactive	13	inactive	inactive	inactive	inactive	inactive	inactive	17	–
C[C@@H]1CC[C@@H]([C@@H](C)[C@@H]2CC[C@H]3[C@@H]4CC(=O)[C@H]5C[C@@H](O)CC[C@]5(C)[C@H]4CC[C@]23C)N(C)C1 [PUQIETINONE]	–	–	11	–	–	–	–	–	–	17	–
